According to PubChem BioAssay:
Calls of active or inactive are those of the source.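 How the source made its calls, unless noted: active means viability at or below 30% in both replicate assays; inconclusive means viability at or below 30% in just one of the two assays; inactive means the rest.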

Assays:
[1] = reduced viability of SK-BR-3 breast cancer cells – cell-based, 24 h, human, pilot screen (AID 572;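 active means viability at or below 10% of carrier control in both of two separate runs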;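 further: compound exposure lasted between 18 and 24 h rather than exactly 24 h; 100% = carrier-treated control wells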); conditions: SK-BR-3 viability, CellTiter-Glo luminescence, at 10 µM, stronger effect = lower value
[2] = HUVEC growth inhibition – cell-based, human, primary screen (AID 575); conditions: HUVEC proliferation, CellTiter-Glo luminescence, 72 h; at 10 µM; stronger effect = lower value;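 further: 100% = median of untreated cell wells with 0.1% DMSO on each plate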
How it was run: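 Test system: HUVEC primary cells. Quantity: 1250 endothelial cells in each well. Dosing: single-point 10 µM, DMSO 0.1% final. Incubation: 72 h treatment at 37 °C. Measured by: CTG luminescence. Control set: DMSO cell controls and MePR drug controls. Plate: collagen-coated 384-well format.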

[3] = H69AR cell proliferation blockers – human, duplicate replicates, primary screen (AID 580;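 active means viability at or under a set limit in both replicates, limit being median viability minus 3 SD, cut at about 48% in these data, passing the limit was not always enough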;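 further: 100% = mean luminescence of untreated wells and 0% = no signal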); conditions: H69AR lung tumor cells viability, ATP luminescence, 72 h; at 10 µM; stronger effect = lower value
[4] = MRP1 drug-resistance reversers in H69AR cells – cell-based, doxorubicin co-treatment, pilot screen (AID 601;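 active means viability loss from added drug above about 55%, and viability with drug at most 40%, in both replicates, limit read from the data, passing the limit was not always enough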); conditions: CellTiter-Glo, 72 h, at 10 µM; for differential viability (reversal): stronger effect = higher value
[5] = yeast transport mutant growth inhibition pilot in 384-well plates, post-Golgi transport modulator project (AID 636; in the data active means inhibition above about 31%); conditions: absorbance 615 nm, about 18 h, stronger effect = higher value
[6] = growth suppression of yeast trafficking mutant, preliminary HTS, modulators of trafficking downstream of Golgi apparatus project, 1536-format plate, OD 615 nm (AID 637; in the data active means inhibition above about 30%); conditions: yeast transport mutant growth, absorbance 615 nm, 18 h; stronger effect = higher value
[7] = H69AR cells + 2 uM doxorubicin, measured here: viability with 2 uM doxorubicin, stronger effect = lower value
[8] = H69AR cells, compound alone cytotoxicity

Compound | viability [1] | viability [2] | viability [3] | differential viability (reversal) ([4]; H69AR cells + 2 uM doxorubicin) | viability [4, 7] [%] | viability [4, 8] [%] | inhibition [5] | inhibition [6]
Cc1cc(/C=N\O)c(C)n1-c1ccncc1 | 120% (inactive) | 83.8% (inactive) | 91.4% (inactive) | -5.03% (inactive) | 96.4 | 91.4 | -7.26% (inactive) | -0.32% (inactive)
COC(=O)c1[nH]c2ccc(C)cc2c1NC(=O)CN1CCC(C)CC1 | 101% (inactive) | 94.5% (inactive) | 92.5% (inactive) | -6.15% (inactive) | 98.6 | 92.5 | -4.27% (inactive) | -2.73% (inactive)
CC(=O)OCC[N+](C)(C)C | 102% (inactive) | 96.7% (inactive) | 92.5% (inactive) | -8.23% (inactive) | 101 | 92.5 | 1.95% (inactive) | -2.5% (inactive)
NS(=O)(=O)c1cc2c(cc1C(F)(F)F)NCNS2(=O)=O | 100% (inactive) | 91% (inactive) | 109% (inactive) | 8.31% (inactive) | 101 | 109 | 1.17% (inactive) | 3.33% (inactive)
CN(C)c1nc(N(C)C)nc(N(C)C)n1 | 95% (inactive) | 106% (inactive) | 96.8% (inactive) | -2.79% (inactive) | 99.6 | 96.8 | -1.69% (inactive) | -2.67% (inactive)
c1cc2c(cc1Nc1nc(-c3ccc4c(c3)OCO4)cs1)OCCO2 | 97% (inactive) | 72.6% (inactive) | 90.5% (inactive) | -8.93% (inactive) | 99.4 | 90.5 | -4.19% (inactive) | -10% (inactive)
Cc1cc(=O)n2nc(N3CCCC(C(=O)N4CCc5ccccc54)C3)sc2n1 (centres undefined) | 82% (inactive) | 87.1% (inactive) | 85.8% (inactive) | -2.83% (inactive) | 88.7 | 85.8 | -6.76% (inactive) | 1.64% (inactive)
O=C(CNC(=O)c1cc2ccccc2o1)NCc1cccs1 | 122% (inactive) | 80.8% (inactive) | 84.4% (inactive) | -4.37% (inactive) | 88.8 | 84.4 | 0.26% (inactive) | 5.74% (inactive)
Cc1cc(C(=O)N2CCCc3ccccc32)no1 | 98% (inactive) | 102% (inactive) | 105% (inactive) | 14.4% (inactive) | 90.3 | 105 | -2.27% (inactive) | 1.27% (inactive)
CC(=O)OCC(=O)[C@H]1CC[C@H]2[C@@H]3CCC4=CC(=O)CC[C@]4(C)[C@H]3CC[C@]12C | 86% (inactive) | 39.2% (inactive) | 102% (inactive) | -0.2% (inactive) | 102 | 102 | -0.91% (inactive) | -3.5% (inactive)
COC(=O)CCn1nnc(-c2ccc(C)cc2)n1 | 90% (inactive) | 109% (inactive) | 94.1% (inactive) | 3.69% (inactive) | 90.4 | 94.1 | -6% (inactive) | -2.91% (inactive)
O=C(Nc1ccccc1)N1CCC(c2ccccc2)C1 (centres undefined) | 62% (inactive) | 109% (inactive) | 86.7% (inactive) | 19.2% (inactive) | 67.5 | 86.7 | -2.6% (inactive) | 4.92% (inactive)
Cc1ccc(CC2SC(=O)NC2=O)cc1Cl (centres undefined) | 107% (inactive) | 75.8% (inactive) | 92.7% (inactive) | 4.26% (inactive) | 88.4 | 92.7 | 3.42% (inactive) | -2.26% (inactive)
Cc1onc(-c2ccccc2)c1C(=O)NCCN1CCOCC1 | 94% (inactive) | 102% (inactive) | 98% (inactive) | 10.1% (inactive) | 87.9 | 98 | -4.93% (inactive) | -4% (inactive)
Clc1ccc2c(c1)[C@H]1OCC[C@H]1[C@@H](c1ccco1)N2 | 104% (inactive) | 89.6% (inactive) | 86% (inactive) | 0.43% (inactive) | 85.6 | 86 | -0.13% (inactive) | -5.83% (inactive)
Cc1cccc(C(=O)N(C)c2nnc(-c3ccncc3)s2)c1 | 98% (inactive) | 92.5% (inactive) | 85.8% (inactive) | -3.53% (inactive) | 89.4 | 85.8 | -0.41% (inactive) | 24.7% (inactive)
CC(=O)[C@@]1(O)CC[C@H]2[C@@H]3C[C@H](C)C4=CC(=O)C=C[C@]4(C)[C@@]3(F)[C@@H](O)C[C@@]21C | 100% (inactive) | 92.3% (inactive) | 93.2% (inactive) | -9.97% (inactive) | 103 | 93.2 | -0.91% (inactive) | 7.83% (inactive)
O=S(=O)(Nc1nc2ccccc2nc1NCc1ccco1)c1cccs1 | 91% (inactive) | 100% (inactive) | 29% (active) | -23% (inactive) | 51.9 | 29 | -5.68% (inactive) | 0.73% (inactive)
Cc1c(NC(=O)c2nn(C)c(=O)c3ccccc23)c(=O)n(-c2ccccc2)n1C | 94% (inactive) | 108% (inactive) | 97.9% (inactive) | 8.84% (inactive) | 89.1 | 97.9 | -1.92% (inactive) | -8.06% (inactive)
COCCCn1c(=N)c(C(=O)NCC2CCCO2)cc2c(=O)n3cccc(C)c3nc21 (centres undefined) | 62% (inactive) | 93% (inactive) | 98.7% (inactive) | 5.39% (inactive) | 93.3 | 98.7 | -6.8% (inactive) | 2.18% (inactive)
COc1ccc(-c2nc3cc(NC(=O)Cc4ccc(OC)c(OC)c4)ccc3o2)cc1 | 90.5% (inactive) | 54.8% (inactive) | 94.4% (inactive) | 3.68% (inactive) | 90.7 | 94.4 | 0.67% (inactive) | 2.58% (inactive)
CCCn1c(=NC(C)=O)c(C#N)cc2c(=O)n3cccc(C)c3nc21 | 89% (inactive) | 108% (inactive) | 87.3% (inactive) | -3.01% (inactive) | 90.3 | 87.3 | 0.81% (inactive) | -3.45% (inactive)
COCCc1ccc(OCC(O)CNC(C)C)cc1 (centres undefined) | 117% (inactive) | 70.4% (inactive) | 98.3% (inactive) | -7.28% (inactive) | 106 | 98.3 | -2.86% (inactive) | 1.33% (inactive)
